Entries after “also recorded” stand apart in the source; their conditions may differ. Numbered stars: 1 amine (or outer) side, 2 acyl side, 3 side chain; on linkers, the order of the positions; unused ones are H or OH. Suc = O=C(CCC(=O)[*:2])[*:1]
Legend:
HIV-1 RRE IIB RNA = assay: Dissociation constants by electrophoretic mobility shift assay; assay type: binding; conditions: EMSA, average of at least three experiments
[1] = system: U87 CXCR4 human glioblastoma cell line stably transfected with CD4 and CXCR4; assay: MTT toxicity assay; assay type: cell-based; conditions: for toxicity (MTT assay): U87 CXCR4 cells, concentrations up to 100 μM; for cell viability (MTT assay in parallel with second p24 screening): at 40 μM
Method in brief: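 MTT viability read in U87 human glioblastoma cells stably transfected with CD4 and CXCR4, with cells receiving no compound as the control. It was run as a toxicity screen of test peptides and again in parallel with the second p24 ELISA screen of HIV replication.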

[2] = system: HIV-1 capsid protein p24 production; assay type: cell-based; conditions: p24 ELISA; for suppression of HIV replication / inhibition of p24 / inhibition of the production of p24: initial screen; for suppression of HIV replication / inhibition of p24: 100 μM; for inhibition of the production of p24: 10 μM; for inhibition of p24 expression: 40 μM
wild-type RRE IIB RNA = conditions: EMSA; cited from earlier work

Substance (KKK)2*LKBBALY [Peptide A2] has a Kd (HIV-1 RRE IIB RNA) of 130 ± 30 nM.
Substance (KKBBAK)2*LLKY [Peptide A8] has a Kd (HIV-1 RRE IIB RNA) of 660 ± 90 nM.
Work on (KLK)2*LKKBBAY [Peptide A10] yielded a Kd (HIV-1 RRE IIB RNA) of 300 ± 40 nM.
For (KKK)2*KLKACRY [Peptide A4], the Kd (HIV-1 RRE IIB RNA) was 20 ± 4 nM, the “toxicity (MTT assay)” value [1] was “slight toxicity” and the “suppression of HIV replication / inhibition of p24” value [2] was “greatly suppressed HIV replication; also recorded: complete or virtually complete inhibition of p24”.
In the case of (KKL)2*KKBBAKBBAY [Peptide A14], the Kd (HIV-1 RRE IIB RNA) is reported as 170 ± 50 nM.
In the case of (KKK)2*LKBBAKBBAY [Peptide A1], the Kd (HIV-1 RRE IIB RNA) is reported as 280 ± 80 nM and the “suppression of HIV replication / inhibition of p24” value [2] is reported as “greatly suppressed HIV replication; also recorded: complete or virtually complete inhibition of p24”.
With (KLK)2*KKKBBAY [Peptide A11] the Kd (HIV-1 RRE IIB RNA) was 1430 ± 870 nM and the “inhibition of the production of p24” value [2] was 40%.
For Suc-TRQARRNRRRRWRERQRAAAAR-NH2 [Rev17], the Kd (wild-type RRE IIB RNA) is listed as 100 nM.
In the case of (KKKBBA)2*KLKBBAY [Peptide A9], the Kd (HIV-1 RRE IIB RNA) is reported as 120 ± 40 nM.
In the case of (KACRKK)2*KLKBBAY [Peptide A6], the Kd (HIV-1 RRE IIB RNA) is reported as 60 ± 10 nM, the “toxicity (MTT assay)” value [1] is reported as “slight toxicity; also recorded: nearly non-toxic” and the “cell viability (MTT assay in parallel with second p24 screening)” value [1] is reported as “confirmed cell viability”. For the same substance, the “inhibition of p24 expression” value [2] was “approximately 90%” and the “suppression of HIV replication / inhibition of p24” value [2] was “greatly suppressed HIV replication; also recorded: complete or virtually complete inhibition of p24”.
With (KKL)2*LKKBBAY [Peptide A12] the Kd (HIV-1 RRE IIB RNA) was 330 ± 100 nM.
In the case of (KKACRK)2*KLKBBAY [Peptide A7], the Kd (HIV-1 RRE IIB RNA) is reported as 70 ± 30 nM, the “toxicity (MTT assay)” value [1] is reported as “cytotoxicity in a dose-dependent manner; also recorded: moderate toxicity” and the “cell viability (MTT assay in parallel with second p24 screening)” value [1] is reported as “confirmed cell viability”. The “inhibition of p24 expression” value [2] was “approximately 90%”, the “inhibition of the production of p24” value [2] was 60% and the “suppression of HIV replication / inhibition of p24” value [2] was “greatly suppressed HIV replication; also recorded: complete or virtually complete inhibition of p24”.
In the case of (KKK)2*KACRLKY [Peptide A3], the Kd (HIV-1 RRE IIB RNA) is reported as 140 ± 50 nM and the “suppression of HIV replication / inhibition of p24” value [2] is reported as “greatly suppressed HIV replication”.
(LLK)2*KKBBAKY [Peptide A13] gave a Kd (HIV-1 RRE IIB RNA) of 210 ± 30 nM.
